According to ChEMBL document CHEMBL4152221, “Synthesis and structure-activity relationship of furoquinolinediones as inhibitors of Tyrosyl-DNA phosphodiesterase 2 (TDP2)” (Eur J Med Chem, 2018):
pIC50: −log10 of the molar value. Activity calls are given as the source filed them. The rule behind the calls is not given here.

Experiments:
[1] = target: Tyrosyl-DNA phosphodiesterase 1 (Homo sapiens, UniProt Q9NUW8); experiment: Inhibition of recombinant TDP1 (unknown origin) at 111 uM using 5'-[32P]-labeled N14Y as substrate after 15 mins by PAGE analysis
In short: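 5'-32P-labeled N14Y (3'-phosphotyrosyl single-stranded oligo) at 1 nM with 10 pM recombinant TDP1, 15 min at room temperature. Three-fold dilutions up to 111 μM. Gels scanned and quantified by densitometry. Positive control: AM-8-3.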

[2] = target: T1, Tyrosyl-DNA phosphodiesterase 2 (Homo sapiens, UniProt O95551); experiment: Inhibition of recombinant human TDP2 using TY18 (alpha-[32P]-cordycepin-3'-labeled) as substrate after 15 mins by PAGE analysis
T1 sequence (O95551 whole entry): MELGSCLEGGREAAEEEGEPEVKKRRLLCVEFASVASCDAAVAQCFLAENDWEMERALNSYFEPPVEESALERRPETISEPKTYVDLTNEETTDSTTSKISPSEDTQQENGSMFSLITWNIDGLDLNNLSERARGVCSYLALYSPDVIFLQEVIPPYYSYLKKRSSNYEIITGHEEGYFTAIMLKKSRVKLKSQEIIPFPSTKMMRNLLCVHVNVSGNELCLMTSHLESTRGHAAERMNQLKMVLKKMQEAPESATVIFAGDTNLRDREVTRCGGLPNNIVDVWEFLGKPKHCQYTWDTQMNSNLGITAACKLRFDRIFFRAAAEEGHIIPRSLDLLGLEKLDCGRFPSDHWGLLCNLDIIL
In short: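 32P-cordycepin-3'-labeled TY18 substrate at 1 nM with 25 pM recombinant human TDP2, 15 min at room temperature. Buffer: 50 mM Tris-HCl pH 7.5, 80 mM KCl, 5 mM MgCl2, 0.1 mM EDTA, 1 mM DTT, 40 μg/mL BSA, 0.01% Tween 20. Six or eight three-fold dilutions up to 111 μM. Gel densitometry; IC50 is mean ± SD of ≥3 independent experiments. Positive control: SV-163.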

[3] = target: T1, Tyrosyl-DNA phosphodiesterase 2; experiment: Inhibition of human TDP2 expressed in TDP2 deficient chicken DT40 whole cell extracts using TY19 DNA as substrate after 15 mins by PAGE analysis
In short: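 Extract from 1×10^7 TDP2-knockout DT40 cells complemented with human TDP2, lysed 15 min on ice, spun at 12000 g for 10 min, stored at -80 °C. TY19 substrate at 1 nM with 5 μg/mL extract, ±inhibitor, 15 min at room temperature in LMP2 buffer. Gel densitometry. IC50 is mean ± SD of ≥3 independent experiments.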

Sequence of Tyrosyl-DNA phosphodiesterase 1 (Q9NUW8 whole entry): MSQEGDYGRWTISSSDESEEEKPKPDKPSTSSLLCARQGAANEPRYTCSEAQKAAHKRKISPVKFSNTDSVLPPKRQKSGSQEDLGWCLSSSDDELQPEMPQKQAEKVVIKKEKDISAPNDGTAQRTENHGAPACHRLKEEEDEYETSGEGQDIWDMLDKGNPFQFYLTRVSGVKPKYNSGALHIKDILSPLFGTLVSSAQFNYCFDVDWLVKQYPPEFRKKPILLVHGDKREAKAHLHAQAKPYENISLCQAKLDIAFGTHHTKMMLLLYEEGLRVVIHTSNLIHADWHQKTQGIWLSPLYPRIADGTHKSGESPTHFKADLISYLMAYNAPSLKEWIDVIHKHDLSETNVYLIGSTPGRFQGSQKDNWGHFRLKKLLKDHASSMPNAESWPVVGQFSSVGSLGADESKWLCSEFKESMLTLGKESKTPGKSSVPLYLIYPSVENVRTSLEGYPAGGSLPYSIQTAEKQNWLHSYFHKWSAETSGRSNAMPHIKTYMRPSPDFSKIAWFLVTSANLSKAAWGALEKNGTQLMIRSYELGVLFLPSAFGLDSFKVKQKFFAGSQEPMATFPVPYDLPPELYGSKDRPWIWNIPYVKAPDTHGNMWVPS

inhibition [1]	pIC50 [2]	pIC50 [3]	SMILES
inactive	< 3.95	–	Cc1oc2c(c1C(=O)Oc1ccc(C(=O)c3ccccc3)cc1)C(=O)c1ncccc1C2=O
inactive	4.92	5.00	Cc1oc2c(c1C(=O)Oc1cccc(C#N)c1)C(=O)c1ncccc1C2=O
inactive	5.06	5.11	Cc1oc2c(c1C(=O)Oc1cccnc1)C(=O)c1ncccc1C2=O
inactive	< 3.95	–	Cc1cnc2c(c1)C(=O)c1occ(C)c1C2=O
inactive	< 3.95	–	CCOC(=O)c1n[nH]c2c1C(=O)c1cccnc1C2=O
inactive	< 3.95	< 3.95	Cc1oc2c(c1C(=O)Oc1ccccc1C#N)C(=O)c1ncccc1C2=O
inactive	4.64	4.77	COC(=O)[C@H](Cc1ccc(OC(=O)c2c(C)oc3c2C(=O)c2ncccc2C3=O)cc1)NC(C)=O
inactive	4.49	4.62	Cc1oc2c(c1C(=O)OCCC[n+]1ccccc1)C(=O)c1ncccc1C2=O
inactive	4.35	4.72	Cc1oc2c(c1C(=O)OCCCCCO)C(=O)c1ncccc1C2=O
inactive	4.82	4.89	Cc1oc2c(c1C(=O)Oc1ccc(C#N)cc1)C(=O)c1ncccc1C2=O
inactive	4.96	5.12	Cc1oc2c(c1C(=O)Oc1ccc(Cl)cc1)C(=O)c1ncccc1C2=O
inactive	4.55	4.62	Cc1oc2c(c1C(=O)OCC(F)(F)F)C(=O)c1ncccc1C2=O
inactive	4.85	4.89	Cc1oc2c(c1C(=O)OCCC#N)C(=O)c1ncccc1C2=O
inactive	< 3.95	–	CCNC(=O)c1c(C)oc2c1C(=O)c1cccnc1C2=O
inactive	4.06	–	Cc1oc2c(c1C(=O)Oc1ccc(NC(=O)OC(C)(C)C)cc1)C(=O)c1ncccc1C2=O
inactive	< 3.95	–	Cc1oc2c(c1C(=O)Nc1cccc(Cl)c1)C(=O)c1cccnc1C2=O
inactive	4.54	4.41	Cc1oc2c(c1C(=O)Oc1ccccc1O)C(=O)c1cccnc1C2=O
inactive	< 3.95	< 3.95	Cc1oc2c(c1C(=O)Oc1ccc3c(c1)OCO3)C(=O)c1ncccc1C2=O
inactive	4.29	4.43	Cc1oc2c(c1C(=O)OCC(=O)O)C(=O)c1ncccc1C2=O
inactive	4.37	4.42	Cc1oc2c(c1C(=O)OCCC[n+]1ccc(N(C)C)cc1)C(=O)c1ncccc1C2=O
inactive	4.18	4.14	Cc1oc2c(c1C(=O)OCCc1cn(CCCO)nn1)C(=O)c1ncccc1C2=O
inactive	4.51	–	Cc1oc2c(c1C(=O)Oc1cccc(NC(=O)OC(C)(C)C)c1)C(=O)c1ncccc1C2=O
inactive	< 3.95	–	CCOC(=O)c1n[nH]c2c1C(=O)c1ncccc1C2=O
inactive	4.29	–	Cc1oc2c(c1C(=O)Oc1ccc(OCCCN3CCOCC3)cc1)C(=O)c1ncccc1C2=O
inactive	4.44	–	Cc1oc2c(c1C(=O)Oc1ccccc1NC(=O)OC(C)(C)C)C(=O)c1ncccc1C2=O
inactive	< 3.95	–	CCOC(=O)c1c(C)[nH]c2c1C(=O)c1cccnc1C2=O
inactive	< 3.95	–	Cc1oc2c(c1-c1nc3ccccc3o1)C(=O)c1ncccc1C2=O

SMILES	inhibition [1]	pIC50 [2]	pIC50 [3]
Cc1oc2c(c1C(=O)OCCc1ccccc1)C(=O)c1ncccc1C2=O	inactive	4.28	4.62
Cc1oc2c(c1C(=O)Oc1cccc(-c3cn(CCC(=O)O)nn3)c1)C(=O)c1ncccc1C2=O [listing 1 of 3 here]	inactive	–	–
COP(=O)(OC)Oc1ccc(OC(=O)c2c(C)oc3c2C(=O)c2ncccc2C3=O)cc1	inactive	4.51	–
CC(=O)c1c(C)oc2c1C(=O)c1cccnc1C2=O	inactive	< 3.95	–
CCNC(=O)c1c(C)oc2c1C(=O)c1ncccc1C2=O	inactive	< 3.95	–
COP(=O)(OC)c1c(C)oc2c1C(=O)c1ncccc1C2=O	inactive	< 3.95	–
Cc1oc2c(c1C(=O)Oc1ccc(Br)cc1)C(=O)c1ncccc1C2=O	inactive	4.46	4.92
C=CC(=O)Nc1ccc(OC(=O)c2c(C)oc3c2C(=O)c2ncccc2C3=O)cc1	inactive	4.17	–
Cc1oc2c(c1C(=O)OCCc1cn(CCC(=O)O)nn1)C(=O)c1ncccc1C2=O	inactive	4.70	4.80
Cc1oc2c(c1C(=O)Nc1ccccc1O)C(=O)c1ncccc1C2=O	inactive	< 3.95	–
Cc1oc2c(c1C(=O)OCC(O)CO)C(=O)c1ncccc1C2=O (centres undefined)	inactive	4.70	4.96
COC(=O)c1c(C)oc2c1C(=O)c1ncccc1C2=O	inactive	4.59	4.92
Cc1oc2c(c1C(=O)Oc1ccc3ccccc3c1)C(=O)c1ncccc1C2=O	inactive	< 3.95	–
CCOC(=O)c1c(C)oc2c1C(=O)c1cccnc1C2=O	inactive	4.37	4.27
CCOC(=O)c1c2c(n(C)c1C)C(=O)c1ncccc1C2=O	inactive	< 3.95	–
Cc1oc2c(c1C(=O)OCCCCO)C(=O)c1ncccc1C2=O	inactive	4.59	4.92
Cc1oc2c(c1C(=O)Oc1cccc(Cl)c1)C(=O)c1ncccc1C2=O	inactive	4.85	4.96
Cc1oc2c(c1C(=O)Nc1ccccc1)C(=O)c1ncccc1C2=O	inactive	< 3.95	–
COc1ccc(NC(=O)c2c(C)oc3c2C(=O)c2ncccc2C3=O)cc1	inactive	< 3.95	–
COP(=O)(CCOC(=O)c1c(C)oc2c1C(=O)c1ncccc1C2=O)OC	inactive	5.05	4.77
COP(=O)(OC)c1c(C)oc2c1C(=O)c1cccnc1C2=O	inactive	4.00	–
Cc1oc2c(c1C(=O)Oc1ccc(N)cc1)C(=O)c1ncccc1C2=O	inactive	4.72	–
Cc1oc2c(c1C(=O)Oc1cccc(-c3cn(CCC(=O)O)nn3)c1)C(=O)c1ncccc1C2=O [listing 2 of 3 here]	–	4.66	4.89
Cc1oc2c(c1C(=O)Oc1cccc(-c3cn(CCC(=O)O)nn3)c1)C(=O)c1ncccc1C2=O [listing 3 of 3 here]	–	4.30	4.55
C=CC(=O)Nc1cccc(OC(=O)c2c(C)oc3c2C(=O)c2ncccc2C3=O)c1	inactive	4.15	–
Cc1oc2c(c1C(=O)Nc1cccc(Cl)c1)C(=O)c1ncccc1C2=O	inactive	< 3.95	–
